# Data reported in paper PMC4134498 (British Journal of Cancer, 2014).
# “Also recorded” adds a separate entry of the source.
# Experiments:
# [1] = Plasma pharmacokinetics of olaparib alone and with PLD; assay type: in vivo, patients; details: for AUC(0-t): olaparib AUC0–10 h, Day 1 alone; for AUC(0-t) / Cmax: mean±s.d.; for Cmax: olaparib Cmax, Day 2+PLD
# advanced solid tumours = assay: Preliminary efficacy: best objective response, RECIST v1.0; assay type: in vivo, patients
# Method in brief: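 Patients with advanced solid tumours took oral PARP inhibitor capsules bid, 50–400 mg, on days 1–7 (intermittent) or days 1–28 (continuous) of 28-day cycles, plus liposomal anthracycline 40 mg m−2 on day 1, for up to 6 combination cycles. Site investigators scored objective response by RECIST v1.0. Analyses ran by tumour type and gBRCA status, and for ovarian cancer by platinum sensitivity (progression-free interval ⩾6 months), retrospectively.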
# [2] = ovarian cancer patients, all cohorts + PLD 40 mg m^−2, Total (n=26)
# [3] = ovarian cancer patients, olaparib 50 mg bid 7 day + PLD 40 mg m^−2 (n=3)
# [4] = ovarian cancer patients, olaparib 100 mg bid 7 day + PLD 40 mg m^−2 (n=2)
# [5] = ovarian cancer patients, olaparib 100 mg bid 28 day + PLD 40 mg m^−2 (n=2)
# [6] = ovarian cancer patients, olaparib 200 mg bid 7 day + PLD 40 mg m^−2 (n=2)
# [7] = ovarian cancer patients, olaparib 200 mg bid 28 day + PLD 40 mg m^−2 (n=3)
# [8] = ovarian cancer patients, olaparib 400 mg bid 7 day + PLD 40 mg m^−2 (n=8)
# [9] = ovarian cancer patients, olaparib 400 mg bid 28 day + PLD 40 mg m^−2 (n=8)
# [10] = overall population, all cohorts + PLD 40 mg m^−2, Total (n=42)
# [11] = overall population, olaparib 50 mg bid 7 day + PLD 40 mg m^−2 (n=3)
# [12] = overall population, olaparib 100 mg bid 7 day + PLD 40 mg m^−2 (n=3)
# [13] = overall population, olaparib 100 mg bid 28 day + PLD 40 mg m^−2 (n=4)
# [14] = overall population, olaparib 200 mg bid 7 day + PLD 40 mg m^−2 (n=3)
# [15] = overall population, olaparib 200 mg bid 28 day + PLD 40 mg m^−2 (n=7)
# [16] = overall population, olaparib 400 mg bid 7 day + PLD 40 mg m^−2 (n=12)
# [17] = overall population, olaparib 400 mg bid 28 day + PLD 40 mg m^−2 (n=12)
structure (smiles),measurement,setting,value
O=C(c1cc(Cc2n[nH]c(=O)c3ccccc23)ccc1F)N1CCN(C(=O)C2CC2)CC1 [olaparib],Tmax,"[1]; human, plasma, oral",2.1 h
same,AUC(0-t),"[1]; human, plasma, oral, 50 mg, olaparib 50 mg, n=3",8700 ± 5800 ng·h/mL
same,AUC(0-t),"[1]; human, plasma, oral, 400 mg, olaparib 400 mg bid, n=11",25900 ± 9000 ng·h/mL
same,Cmax,"[1]; human, plasma, oral, olaparib 50 mg bid",1400 ± 700 ng/mL
same,Cmax,"[1]; human, plasma, oral, olaparib 100 mg bid",2200 ± 1000 ng/mL
same,PK interference between olaparib and PLD,[1]; in vivo,No major pharmacokinetic interference; also recorded: minor
same,patients with antitumour activity,advanced solid tumours; continuous olaparib schedule + PLD,7 out of 23
same,patients with antitumour activity,advanced solid tumours; intermittent olaparib schedule + PLD,7 out of 21
same,"ORR, platinum-resistant ovarian patients with a gBRCA mutation",advanced solid tumours; olaparib + PLD,50%
same,"ORR, platinum-sensitive ovarian patients with a gBRCA mutation",advanced solid tumours; olaparib + PLD,67%
same,"ORR, platinum-sensitive ovarian patients with wild type or unknown gBRCA mutation status",advanced solid tumours; olaparib + PLD,100%
same,"objective responses, evaluable patients with breast cancer",advanced solid tumours; olaparib + PLD,8%
same,"response rate, platinum-resistant ovarian patients",advanced solid tumours; olaparib + PLD,25%
same,"response rate, platinum-sensitive ovarian patients",advanced solid tumours; olaparib + PLD,71%
same,"ORR, ovarian cancer subgroup","advanced solid tumours; olaparib + PLD, 13 out of 26",50%
same,"ORR, overall population","advanced solid tumours; olaparib + PLD, 14 out of 42",33%
same,Ovarian cancer patients with a complete or partial objective response,"advanced solid tumours; olaparib + PLD, Platinum resistant, gBRCA Unknown",0/6
same,Ovarian cancer patients with a complete or partial objective response,"advanced solid tumours; olaparib + PLD, Platinum resistant, gBRCAm",3/6
same,Ovarian cancer patients with a complete or partial objective response,"advanced solid tumours; olaparib + PLD, Platinum sensitive, gBRCA Unknown",1/1
same,Ovarian cancer patients with a complete or partial objective response,"advanced solid tumours; olaparib + PLD, Platinum sensitive, gBRCAm",8/12
same,Ovarian cancer patients with a complete or partial objective response,"advanced solid tumours; olaparib + PLD, Platinum sensitive, gBRCAwt",1/1
same,"response, gBRCA-mutated patients in the ovarian subgroup","advanced solid tumours; olaparib + PLD, eleven patients",61%
same,"partial response (PR), evaluable patients","advanced solid tumours; olaparib + PLD, overall, 11 patients",26%
same,"complete response (CR), evaluable patients","advanced solid tumours; olaparib + PLD, overall, three patients",7%
same,"Best objective response: Complete response, patients",advanced solid tumours; [2],3 (12) n (%)
same,"Best objective response: Partial response, patients",advanced solid tumours; [2],10 (38) n (%)
same,"Best objective response: Progressive disease, patients",advanced solid tumours; [2],5 (19) n (%)
same,"Best objective response: Stable disease, patients",advanced solid tumours; [2],8 (31) n (%)
same,"Best objective response: Complete response, patients",advanced solid tumours; [3],1 n
same,"Best objective response: Partial response, patients",advanced solid tumours; [3],1 n
same,"Best objective response: Progressive disease, patients",advanced solid tumours; [3],0 n
same,"Best objective response: Stable disease, patients",advanced solid tumours; [3],1 n
same,"Best objective response: Complete response, patients",advanced solid tumours; [4],0 n
same,"Best objective response: Partial response, patients",advanced solid tumours; [4],1 n
same,"Best objective response: Progressive disease, patients",advanced solid tumours; [4],1 n
same,"Best objective response: Stable disease, patients",advanced solid tumours; [4],0 n
same,"Best objective response: Complete response, patients",advanced solid tumours; [5],0 n
same,"Best objective response: Partial response, patients",advanced solid tumours; [5],0 n
same,"Best objective response: Progressive disease, patients",advanced solid tumours; [5],1 n
same,"Best objective response: Stable disease, patients",advanced solid tumours; [5],0 n
same,"Best objective response: Complete response, patients",advanced solid tumours; [6],0 n
same,"Best objective response: Partial response, patients",advanced solid tumours; [6],1 n
same,"Best objective response: Progressive disease, patients",advanced solid tumours; [6],0 n
same,"Best objective response: Stable disease, patients",advanced solid tumours; [6],1 n
same,"Best objective response: Complete response, patients",advanced solid tumours; [7],0 n
same,"Best objective response: Partial response, patients",advanced solid tumours; [7],1 n
same,"Best objective response: Progressive disease, patients",advanced solid tumours; [7],0 n
same,"Best objective response: Stable disease, patients",advanced solid tumours; [7],1 n
same,"Best objective response: Complete response, patients",advanced solid tumours; [8],1 n
same,"Best objective response: Partial response, patients",advanced solid tumours; [8],2 n
same,"Best objective response: Progressive disease, patients",advanced solid tumours; [8],1 n
same,"Best objective response: Stable disease, patients",advanced solid tumours; [8],4 n
same,"Best objective response: Complete response, patients",advanced solid tumours; [9],1 n
same,"Best objective response: Partial response, patients",advanced solid tumours; [9],4 n
same,"Best objective response: Progressive disease, patients",advanced solid tumours; [9],2 n
same,"Best objective response: Stable disease, patients",advanced solid tumours; [9],1 n
same,"Best objective response: Complete response, patients",advanced solid tumours; [10],3 (7) n (%)
same,"Best objective response: Not evaluable/unknown, patients",advanced solid tumours; [10],2 (5) n (%)
same,"Best objective response: Partial response, patients",advanced solid tumours; [10],11 (26) n (%)
same,"Best objective response: Progressive disease, patients",advanced solid tumours; [10],13 (31) n (%)
same,"Best objective response: Stable disease, patients",advanced solid tumours; [10],13 (31) n (%)
same,"Best objective response: Complete response, patients",advanced solid tumours; [11],1 n
same,"Best objective response: Not evaluable/unknown, patients",advanced solid tumours; [11],0 n
same,"Best objective response: Partial response, patients",advanced solid tumours; [11],1 n
same,"Best objective response: Progressive disease, patients",advanced solid tumours; [11],0 n
same,"Best objective response: Stable disease, patients",advanced solid tumours; [11],1 n
same,"Best objective response: Complete response, patients",advanced solid tumours; [12],0 n
same,"Best objective response: Not evaluable/unknown, patients",advanced solid tumours; [12],0 n
same,"Best objective response: Partial response, patients",advanced solid tumours; [12],1 n
same,"Best objective response: Progressive disease, patients",advanced solid tumours; [12],1 n
same,"Best objective response: Stable disease, patients",advanced solid tumours; [12],1 n
same,"Best objective response: Complete response, patients",advanced solid tumours; [13],0 n
same,"Best objective response: Not evaluable/unknown, patients",advanced solid tumours; [13],0 n
same,"Best objective response: Partial response, patients",advanced solid tumours; [13],0 n
same,"Best objective response: Progressive disease, patients",advanced solid tumours; [13],2 n
same,"Best objective response: Stable disease, patients",advanced solid tumours; [13],1 n
same,"Best objective response: Complete response, patients",advanced solid tumours; [14],0 n
same,"Best objective response: Not evaluable/unknown, patients",advanced solid tumours; [14],0 n
same,"Best objective response: Partial response, patients",advanced solid tumours; [14],1 n
same,"Best objective response: Progressive disease, patients",advanced solid tumours; [14],1 n
same,"Best objective response: Stable disease, patients",advanced solid tumours; [14],1 n
same,"Best objective response: Complete response, patients",advanced solid tumours; [15],0 n
same,"Best objective response: Not evaluable/unknown, patients",advanced solid tumours; [15],1 n
same,"Best objective response: Partial response, patients",advanced solid tumours; [15],1 n
same,"Best objective response: Progressive disease, patients",advanced solid tumours; [15],2 n
same,"Best objective response: Stable disease, patients",advanced solid tumours; [15],2 n
same,"Best objective response: Complete response, patients",advanced solid tumours; [16],1 n
same,"Best objective response: Not evaluable/unknown, patients",advanced solid tumours; [16],1 n
same,"Best objective response: Partial response, patients",advanced solid tumours; [16],2 n
same,"Best objective response: Progressive disease, patients",advanced solid tumours; [16],3 n
same,"Best objective response: Stable disease, patients",advanced solid tumours; [16],5 n
same,"Best objective response: Complete response, patients",advanced solid tumours; [17],1 n
same,"Best objective response: Not evaluable/unknown, patients",advanced solid tumours; [17],0 n
same,"Best objective response: Partial response, patients",advanced solid tumours; [17],5 n
same,"Best objective response: Progressive disease, patients",advanced solid tumours; [17],4 n
same,"Best objective response: Stable disease, patients",advanced solid tumours; [17],2 n
